Assay results: article PMC12679430 (RSC Advances, 2025)

Legend:
Hela cells = assay: Antiproliferative assay; assay type: cell-based; conditions: Homo sapiens, 72 h, read-out: Antiproliferative IC50, Hela
SiHa cells = assay: Antiproliferative assay; assay type: cell-based; conditions: Homo sapiens, 72 h, read-out: Antiproliferative IC50, SiHa
[1] = tested on: human normal cervical epithelial cells (HcerEpic); assay: Toxicity in normal cervical epithelial cells; assay type: cell-based; conditions: Epithelial cell, read-out: IC50, HcerEpic
In short: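 Cells grown in IMDM with 20% FBS, 100 U/mL penicillin and 100 µg mL−1 streptomycin at 37 °C, humidified 5% CO2. Serially diluted test compound applied for 72 h. Alamar blue (1 mM stock solution) then added for another 5–6 h, with the signal read at 530/590 nm. Data normalised to DMSO vehicle, mean of three independent measurements, and IC50 fitted from the curves.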

[2] = Microsomal stability assay; assay type: in vitro ADME; conditions: human, human liver microsomes, pH 7.4
[3] = in clinical; cited from earlier work

SMILES	IC50 (Hela cells) [µM]	IC50 (SiHa cells) [µM]	IC50 [1] [µM]	half-life at 0.5 µM [2] [h]	dose-limiting toxicities [3]
O=C(CCCCCCNC(=O)c1cnc(N(c2ccccc2)c2ccccc2)nc1)NO [ACY1215]	6.8 ± 0.35	11.3 ± 0.8	> 50	6.7	
O=C(NO)c1ccc(CN(c2cnccn2)c2cnccn2)cc1 [KA2507]					no dose-limiting toxicities
